What was measured:
A549 [1] = assay: Cytotoxicity against human A549 cells assessed as growth inhibition at 0.28 mM after 24 hrs by spectrophotometer using BrdU labeling; type: functional; conditions: A549, 24 h, read-out: GI
T47D [2] = assay: Cytotoxicity against human T47D cells assessed as growth inhibition at 0.28 mM after 24 hrs by spectrophotometer using BrdU labeling; type: functional; conditions: read-out: GI
Procedure, shortened: (§1)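 Human breast carcinoma T47D cells were plated at 10⁴ cells per mL on microtiter plates. Each compound was added at three doses, given as mM equivalents of three mass concentrations. Plates were incubated for 24, 48 or 72 h. The read-out was percent growth inhibition (GI).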

T47D [3] = assay: Cytotoxicity against human T47D cells assessed as growth inhibition at 0.28 mM after 48 hrs by spectrophotometer using BrdU labeling; type: functional; conditions: read-out: GI; procedure, shortened: as §1
T47D [4] = assay: Cytotoxicity against human T47D cells assessed as growth inhibition at 0.03 mM after 24 hrs by spectrophotometer using BrdU labeling; type: functional; conditions: read-out: GI
T47D [5] = assay: Cytotoxicity against human T47D cells assessed as growth inhibition at 0.28 mM after 72 hrs by spectrophotometer using BrdU labeling; type: functional; conditions: read-out: GI; procedure, shortened: as §1
[6] = Cytotoxicity against human HSF cells assessed as growth inhibition at 0.28 mM after 72 hrs by spectrophotometer using BrdU labeling; type: cell-based; conditions: read-out: GI
T47D [7] = assay: Cytotoxicity against human T47D cells assessed as growth inhibition at 0.14 mM after 48 hrs by spectrophotometer using BrdU labeling; type: functional; conditions: read-out: GI
[8] = Cytotoxicity against human HSF cells assessed as growth inhibition at 0.14 mM after 72 hrs by spectrophotometer using BrdU labeling; type: cell-based; conditions: read-out: GI
[9] = Cytotoxicity against human HSF cells assessed as growth inhibition at 0.28 mM after 24 hrs by spectrophotometer using BrdU labeling; type: cell-based; conditions: read-out: GI
A549 [10] = assay: Cytotoxicity against human A549 cells assessed as growth inhibition at 0.14 mM after 72 hrs by spectrophotometer using BrdU labeling; type: functional; conditions: A549, 72 h, read-out: GI
A549 [11] = assay: Cytotoxicity against human A549 cells assessed as growth inhibition at 0.03 mM after 48 hrs by spectrophotometer using BrdU labeling; type: functional; conditions: A549, 48 h, read-out: GI
A549 [12] = assay: Cytotoxicity against human A549 cells assessed as growth inhibition at 0.28 mM after 72 hrs by spectrophotometer using BrdU labeling; type: functional; conditions: A549, 72 h, read-out: GI
A549 [13] = assay: Cytotoxicity against human A549 cells assessed as growth inhibition at 0.14 mM after 24 hrs by spectrophotometer using BrdU labeling; type: functional; conditions: A549, 24 h, read-out: GI
A549 [14] = assay: Cytotoxicity against human A549 cells assessed as growth inhibition at 0.03 mM after 72 hrs by spectrophotometer using BrdU labeling; type: functional; conditions: A549, 72 h, read-out: GI
A549 [15] = assay: Cytotoxicity against human A549 cells assessed as growth inhibition at 0.28 mM after 48 hrs by spectrophotometer using BrdU labeling; type: functional; conditions: A549, 48 h, read-out: GI
[16] = Cytotoxicity against human HSF cells assessed as growth inhibition at 0.28 mM after 48 hrs by spectrophotometer using BrdU labeling; type: cell-based; conditions: read-out: GI
A549 [17] = assay: Cytotoxicity against human A549 cells assessed as growth inhibition at 0.03 mM after 24 hrs by spectrophotometer using BrdU labeling; type: functional; conditions: A549, 24 h, read-out: GI
[18] = Cytotoxicity against human HSF cells assessed as growth inhibition at 0.03 mM after 24 hrs by spectrophotometer using BrdU labeling; type: cell-based; conditions: read-out: GI
[19] = Cytotoxicity against human HSF cells assessed as growth inhibition at 0.03 mM after 72 hrs by spectrophotometer using BrdU labeling; type: cell-based; conditions: read-out: GI
T47D [20] = assay: Cytotoxicity against human T47D cells assessed as growth inhibition at 0.03 mM after 72 hrs by spectrophotometer using BrdU labeling; type: functional; conditions: read-out: GI
T47D [21] = assay: Cytotoxicity against human T47D cells assessed as growth inhibition at 0.14 mM after 72 hrs by spectrophotometer using BrdU labeling; type: functional; conditions: read-out: GI
T47D [22] = assay: Cytotoxicity against human T47D cells assessed as growth inhibition at 0.14 mM after 24 hrs by spectrophotometer using BrdU labeling; type: functional; conditions: read-out: GI
[23] = Cytotoxicity against human HSF cells assessed as growth inhibition at 0.03 mM after 48 hrs by spectrophotometer using BrdU labeling; type: cell-based; conditions: read-out: GI
[24] = Cytotoxicity against human HSF cells assessed as growth inhibition at 0.14 mM after 48 hrs by spectrophotometer using BrdU labeling; type: cell-based; conditions: read-out: GI
A549 [25] = assay: Cytotoxicity against human A549 cells assessed as growth inhibition at 0.14 mM after 48 hrs by spectrophotometer using BrdU labeling; type: functional; conditions: A549, 48 h, read-out: GI
T47D [26] = assay: Cytotoxicity against human T47D cells assessed as growth inhibition at 0.03 mM after 48 hrs by spectrophotometer using BrdU labeling; type: functional; conditions: read-out: GI
[27] = Cytotoxicity against human HSF cells assessed as growth inhibition at 0.14 mM after 24 hrs by spectrophotometer using BrdU labeling; type: cell-based; conditions: read-out: GI
T47D [28] = assay: Cytotoxicity against human T47D cells assessed as growth inhibition at 0.35 mM after 24 hrs by spectrophotometer using BrdU labeling; type: functional; conditions: read-out: GI; procedure, shortened: as §1
A549 [29] = assay: Cytotoxicity against human A549 cells assessed as growth inhibition at 0.35 mM after 24 hrs by spectrophotometer using BrdU labeling; type: functional; conditions: A549, 24 h, read-out: GI
[30] = Cytotoxicity against human HSF cells assessed as growth inhibition at 0.35 mM after 48 hrs by spectrophotometer using BrdU labeling; type: cell-based; conditions: read-out: GI
[31] = Cytotoxicity against human HSF cells assessed as growth inhibition at 0.17 mM after 48 hrs by spectrophotometer using BrdU labeling; type: cell-based; conditions: read-out: GI
[32] = Cytotoxicity against human HSF cells assessed as growth inhibition at 0.35 mM after 24 hrs by spectrophotometer using BrdU labeling; type: cell-based; conditions: read-out: GI
[33] = Cytotoxicity against human HSF cells assessed as growth inhibition at 0.17 mM after 72 hrs by spectrophotometer using BrdU labeling; type: cell-based; conditions: read-out: GI
A549 [34] = assay: Cytotoxicity against human A549 cells assessed as growth inhibition at 0.17 mM after 72 hrs by spectrophotometer using BrdU labeling; type: functional; conditions: A549, 72 h, read-out: GI
A549 [35] = assay: Cytotoxicity against human A549 cells assessed as growth inhibition at 0.35 mM after 72 hrs by spectrophotometer using BrdU labeling; type: functional; conditions: A549, 72 h, read-out: GI
T47D [36] = assay: Cytotoxicity against human T47D cells assessed as growth inhibition at 0.35 mM after 48 hrs by spectrophotometer using BrdU labeling; type: functional; conditions: read-out: GI; procedure, shortened: as §1
A549 [37] = assay: Cytotoxicity against human A549 cells assessed as growth inhibition at 0.17 mM after 24 hrs by spectrophotometer using BrdU labeling; type: functional; conditions: A549, 24 h, read-out: GI
[38] = Cytotoxicity against human HSF cells assessed as growth inhibition at 0.17 mM after 24 hrs by spectrophotometer using BrdU labeling; type: cell-based; conditions: read-out: GI
[39] = Cytotoxicity against human HSF cells assessed as growth inhibition at 0.35 mM after 72 hrs by spectrophotometer using BrdU labeling; type: cell-based; conditions: read-out: GI
T47D [40] = assay: Cytotoxicity against human T47D cells assessed as growth inhibition at 0.17 mM after 72 hrs by spectrophotometer using BrdU labeling; type: functional; conditions: read-out: GI; procedure, shortened: as §1
A549 [41] = assay: Cytotoxicity against human A549 cells assessed as growth inhibition at 0.17 mM after 48 hrs by spectrophotometer using BrdU labeling; type: functional; conditions: A549, 48 h, read-out: GI
T47D [42] = assay: Cytotoxicity against human T47D cells assessed as growth inhibition at 0.17 mM after 48 hrs by spectrophotometer using BrdU labeling; type: functional; conditions: read-out: GI; procedure, shortened: as §1
T47D [43] = assay: Cytotoxicity against human T47D cells assessed as growth inhibition at 0.17 mM after 24 hrs by spectrophotometer using BrdU labeling; type: functional; conditions: read-out: GI; procedure, shortened: as §1
T47D [44] = assay: Cytotoxicity against human T47D cells assessed as growth inhibition at 0.35 mM after 72 hrs by spectrophotometer using BrdU labeling; type: functional; conditions: read-out: GI; procedure, shortened: as §1
A549 [45] = assay: Cytotoxicity against human A549 cells assessed as growth inhibition at 0.35 mM after 48 hrs by spectrophotometer using BrdU labeling; type: functional; conditions: A549, 48 h, read-out: GI

CCSc1n[nH]c(/C=C\C(=O)Nc2ccc(Br)cc2)n1
10%: inhibition of growth at 140 µM (T47D [7])
50%: inhibition of growth at 280 µM (A549 [1]) | inhibition at 72 h, 280 µM [6] | inhibition of growth at 140 µM (A549 [10]) | inhibition of growth at 140 µM (A549 [13]) | inhibition of growth at 280 µM (A549 [15]) | inhibition of growth at 140 µM (A549 [25])
25%: inhibition of growth at 280 µM (T47D [5]) | inhibition of growth at 30 µM (A549 [11]) | inhibition of growth at 30 µM (A549 [17]) | inhibition of growth at 140 µM (T47D [21])
75%: inhibition at 72 h, 140 µM [8] | inhibition at 24 h, 280 µM [9] | inhibition of growth at 280 µM (A549 [12]) | inhibition at 48 h, 280 µM [16] | inhibition at 48 h, 140 µM [24] | inhibition at 24 h, 140 µM [27]
5%: inhibition of growth at 280 µM (T47D [2]) | inhibition of growth at 140 µM (T47D [22])
20%: inhibition of growth at 280 µM (T47D [3])
0%: inhibition of growth at 30 µM (T47D [4]) | inhibition of growth at 30 µM (A549 [14]) | inhibition at 24 h, 30 µM [18] | inhibition at 72 h, 30 µM [19] | inhibition of growth at 30 µM (T47D [20]) | inhibition at 48 h, 30 µM [23] | inhibition of growth at 30 µM (T47D [26])

CCSc1n[nH]c(/C=C\C(=O)Nc2cccc(C)c2)n1
5%: inhibition of growth at 30 µM (A549 [11]) | inhibition at 24 h, 350 µM [32] | inhibition of growth at 30 µM (T47D [20]) | inhibition of growth at 170 µM (T47D [42]) | inhibition of growth at 170 µM (T47D [43]) | inhibition of growth at 30 µM (T47D [26])
25%: inhibition of growth at 170 µM (A549 [34]) | inhibition of growth at 170 µM (T47D [40]) | inhibition of growth at 350 µM (T47D [44])
50%: inhibition of growth at 350 µM (A549 [29]) | inhibition at 48 h, 350 µM [30] | inhibition at 48 h, 170 µM [31] | inhibition at 72 h, 170 µM [33] | inhibition of growth at 350 µM (A549 [35]) | inhibition of growth at 170 µM (A549 [37]) | inhibition at 24 h, 170 µM [38] | inhibition at 72 h, 350 µM [39] | inhibition of growth at 170 µM (A549 [41]) | inhibition of growth at 350 µM (A549 [45])
0%: inhibition of growth at 30 µM (T47D [4]) | inhibition of growth at 350 µM (T47D [28]) | inhibition of growth at 30 µM (A549 [14]) | inhibition of growth at 350 µM (T47D [36]) | inhibition at 24 h, 30 µM [18] | inhibition at 72 h, 30 µM [19] | inhibition at 48 h, 30 µM [23]
20%: inhibition of growth at 30 µM (A549 [17])

Reference: ChEMBL document CHEMBL1153775, “Synthesis, structure elucidation and antitumour activity of N-substituted amides of 3-(3-ethylthio-1,2,4-triazol-5-yl)propenoic acid” (Eur J Med Chem, 2009)
